Laboratory results from ChEMBL document CHEMBL1137650, “An OXA-66/OXA-51-like carbapenemase and possibly an efflux pump are associated with resistance to imipenem in Acinetobacter baumannii” (2007).
≈ marks a conversion by molar mass, not a printed value.

Columns and labels:
Assay type in all cases: functional
Acinetobacter baumannii [1] = assay: Antibacterial activity against imipenem-resistant Acinetobacter baumannii abh29 by broth dilution method
In short: (§1)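 Clinical isolates were collected at three Taiwan hospitals (1993–2003) and grown in tryptic soy broth at 37°C for 18 h. MIC by broth dilution following CLSI recommendations.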

Acinetobacter baumannii [2] = assay: Antibacterial activity against imipenem-resistant Acinetobacter baumannii abh20 by broth dilution method; in short: as §1
Acinetobacter baumannii [3] = assay: Antibacterial activity against imipenem-resistant Acinetobacter baumannii abh18 by broth dilution method; in short: as §1
Acinetobacter baumannii [4] = assay: Antibacterial activity against imipenem-resistant Acinetobacter baumannii abh39 by broth dilution method; in short: as §1
Acinetobacter baumannii [5] = assay: Antibacterial activity against imipenem-resistant Acinetobacter baumannii abh36 by broth dilution method; in short: as §1
Acinetobacter baumannii [6] = assay: Antibacterial activity against imipenem-resistant Acinetobacter baumannii abh14 by broth dilution method; in short: as §1
Acinetobacter baumannii [7] = assay: Antibacterial activity against imipenem-susceptible Acinetobacter baumannii ab3 by broth dilution method; in short: as §1
Acinetobacter baumannii [8] = assay: Antibacterial activity against imipenem-resistant Acinetobacter baumannii abh26 by broth dilution method; in short: as §1
Acinetobacter baumannii [9] = assay: Antibacterial activity against imipenem-resistant Acinetobacter baumannii abh13 by broth dilution method; in short: as §1
Acinetobacter baumannii [10] = assay: Antibacterial activity against imipenem-intermediate Acinetobacter baumannii ab1297 by broth dilution method
In short: (§2)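 Clinical A. baumannii isolates collected at three Taiwanese hospitals, routinely grown in tryptic soy broth at 37°C for 18 h. MICs (μg ml⁻¹) were determined by broth dilution following CLSI recommendations, or by Etest strips following the manufacturer's instructions.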

Acinetobacter baumannii [11] = assay: Antibacterial activity against imipenem-susceptible Acinetobacter baumannii ab1316 by broth dilution method; in short: as §2
Acinetobacter baumannii [12] = assay: Antibacterial activity against imipenem-susceptible Acinetobacter baumannii ab1308 by broth dilution method; in short: as §2
Acinetobacter baumannii [13] = assay: Antibacterial activity against imipenem-resistant Acinetobacter baumannii abh37 by broth dilution method; in short: as §1
Acinetobacter baumannii [14] = assay: Antibacterial activity against imipenem-susceptible Acinetobacter baumannii ab4 by broth dilution method; in short: as §1
Acinetobacter baumannii [15] = assay: Antibacterial activity against imipenem-resistant Acinetobacter baumannii abh11 by broth dilution method; in short: as §1
Acinetobacter baumannii [16] = assay: Antibacterial activity against imipenem-resistant Acinetobacter baumannii abh17 by broth dilution method; in short: as §1
Acinetobacter baumannii [17] = assay: Antibacterial activity against imipenem-susceptible Acinetobacter baumannii ab20 by broth dilution method; in short: as §1
Acinetobacter baumannii [18] = assay: Antibacterial activity against imipenem-susceptible Acinetobacter baumannii ab1254 by broth dilution method; in short: as §1
Acinetobacter baumannii [19] = assay: Antibacterial activity against imipenem-resistant Acinetobacter baumannii ab1265 by broth dilution method; in short: as §1
Acinetobacter baumannii [20] = assay: Antibacterial activity against imipenem-susceptible Acinetobacter baumannii ab8 by broth dilution method; in short: as §1
Acinetobacter baumannii [21] = assay: Antibacterial activity against imipenem-susceptible Acinetobacter baumannii ab12 by broth dilution method; in short: as §1
Acinetobacter baumannii [22] = assay: Antibacterial activity against imipenem-resistant Acinetobacter baumannii ab1266 by broth dilution method; in short: as §1
Acinetobacter baumannii [23] = assay: Antibacterial activity against imipenem-resistant Acinetobacter baumannii abh9 by broth dilution method; in short: as §1

Compound | MIC (Acinetobacter baumannii [1]) [µg/mL] | MIC (Acinetobacter baumannii [2]) [µg/mL] | MIC (Acinetobacter baumannii [3]) [µg/mL] | MIC (Acinetobacter baumannii [4]) [µg/mL] | MIC (Acinetobacter baumannii [5]) [µg/mL] | MIC (Acinetobacter baumannii [6]) [µg/mL] | MIC (Acinetobacter baumannii [7]) [µg/mL] | MIC (Acinetobacter baumannii [8]) [µg/mL] | MIC (Acinetobacter baumannii [9]) [µg/mL] | MIC (Acinetobacter baumannii [10]) [µg/mL] | MIC (Acinetobacter baumannii [11]) [µg/mL] | MIC (Acinetobacter baumannii [12]) [µg/mL] | MIC (Acinetobacter baumannii [13]) [µg/mL] | MIC (Acinetobacter baumannii [14]) [µg/mL] | MIC (Acinetobacter baumannii [15]) [µg/mL] | MIC (Acinetobacter baumannii [16]) [µg/mL] | MIC (Acinetobacter baumannii [17]) [µg/mL] | MIC (Acinetobacter baumannii [18]) [µg/mL] | MIC (Acinetobacter baumannii [19]) [µg/mL] | MIC (Acinetobacter baumannii [20]) [µg/mL] | further results
CO/N=C(\C(=O)N[C@@H]1C(=O)N2C(C(=O)[O-])=C(C[N+]3(C)CCCC3)CS[C@H]12)c1csc(N)n1 [CEFEPIME] | 96 (≈ 200 µM) | 256 (≈ 533 µM) | 256 (≈ 533 µM) | 256 (≈ 533 µM) | 256 (≈ 533 µM) | 256 (≈ 533 µM) | 6 (≈ 12.5 µM) | 256 (≈ 533 µM) | – | – | – | – | – | – | – | – | – | – | – | – | –
CC(C)(O/N=C(\C(=O)N[C@@H]1C(=O)N2C(C(=O)[O-])=C(C[n+]3ccccc3)CS[C@H]12)c1csc(N)n1)C(=O)O [CEFTAZIDIME] | > 256 | > 256 | > 256 | > 256 | > 256 | > 256 | 48 (≈ 87.8 µM) | > 256 | > 256 | > 256 | > 256 | > 256 | > 256 | 32 (≈ 58.5 µM) | > 256 | > 256 | 24 (≈ 43.9 µM) | > 256 | > 256 | 48 (≈ 87.8 µM) | MIC (Acinetobacter baumannii [21]): 48 µg/mL (≈ 87.8 µM); MIC (Acinetobacter baumannii [22]): > 256 µg/mL; MIC (Acinetobacter baumannii [23]): > 256 µg/mL
GENTAMICIN | > 256 | > 256 | > 256 | > 256 | > 256 | > 256 | 256 | > 256 | > 256 | > 256 | > 256 | > 256 | > 256 | 256 | > 256 | > 256 | > 256 | > 256 | > 256 | > 256 | MIC (Acinetobacter baumannii [21]): > 256 µg/mL; MIC (Acinetobacter baumannii [22]): > 256 µg/mL; MIC (Acinetobacter baumannii [23]): > 256 µg/mL
NCC[C@H](O)C(=O)N[C@@H]1C[C@H](N)[C@@H](O[C@H]2O[C@H](CN)[C@@H](O)[C@H](O)[C@H]2O)[C@H](O)[C@H]1O[C@H]1O[C@H](CO)[C@@H](O)[C@H](N)[C@H]1O [AMIKACIN] | > 256 | > 256 | > 256 | > 256 | > 256 | > 256 | 3 (≈ 5.12 µM) | > 256 | > 256 | > 256 | > 256 | > 256 | > 256 | 8 (≈ 13.7 µM) | > 256 | > 256 | 128 (≈ 219 µM) | > 256 | > 256 | 12 (≈ 20.5 µM) | MIC (Acinetobacter baumannii [21]): > 256 µg/mL; MIC (Acinetobacter baumannii [22]): > 256 µg/mL; MIC (Acinetobacter baumannii [23]): > 256 µg/mL
CCN1CCN(C(=O)N[C@@H](C(=O)N[C@@H]2C(=O)N3[C@@H]2SC(C)(C)[C@@H]3C(=O)O)c2ccccc2)C(=O)C1=O [PIPERACILLIN] | > 256 | > 256 | > 256 | > 256 | > 256 | > 256 | > 256 | > 256 | > 256 | > 256 | > 256 | > 256 | > 256 | > 256 | > 256 | > 256 | > 256 | > 256 | > 256 | > 256 | MIC (Acinetobacter baumannii [21]): > 256 µg/mL; MIC (Acinetobacter baumannii [22]): > 256 µg/mL; MIC (Acinetobacter baumannii [23]): > 256 µg/mL
